Compound activity as filed in PubChem.
Insulin prom inh = TRM-6 insulin promoter activity inhibition. TRM-6 cells (human fetal islet line), insulin promoter-eGFP reporter, imaging; reporter expression induced with tamoxifen. inhibition, % at 2 µM. 0.9% of 130,000 active. AID 1273;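 active = inhibition above the mean plus 3 SD, with well images judged a real hit on visual review, cut at about 60% in these data, passing the limit was not always enough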
BB579 growth dn = reduces growth of yeast BB579 in restrictive medium | inhibition, % at 10 µM | S. cerevisiae BB579 growth, OD615, 48 h | AID 804 | 0.51% of 140,000 active;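 active = inhibition above a set limit, 3 SD over the mean compound inhibition, cut at about 44% in these data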
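Assay system: S. cerevisiae DeaD strain BB579 yeast. Medium: CSMM-D restrictive synthetic medium containing dextrose (glucose). Times: 4 h cell preincubation, 48 h compound exposure, 30 °C humidified. Signal: OD615 turbidity measurement. Benchmarks: positive control amphotericin B 10 µg/mL.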
Measles CPE = protection of cells from measles virus; Measles virus-infected cells, CPE protection, absorbance; protection (pct of control), % at 4 µM; 1.5% of 140,000 active; in the data active = protection mostly above about 24%, no sharp cut-off; inactive = mostly below about 26%
RAM inhibit = blocks the yeast RAM network; S. cerevisiae dse1pr::URA3 reporter, 5-FOA growth OD615, 2 d; analog-sensitive cbk1-as2 kinase mutant strain; inhibition, % at 50 µM; 1.8% of 190,000 active;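 active = inhibition above a set limit, 3 SD over mean compound inhibition, cut at about 8.4% in these data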;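 also: inhibition rescues growth on 5-FOA so higher OD means more RAM inhibition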
Yeast life ext = yeast lifespan extension. AID 775. S. cerevisiae growth with nicotinamide, OD615; deaD strain in restrictive glucose medium. inhibition of the nicotinamide effect, % at 10 µM. 0.68% of 130,000 active;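 active = inhibition above a set limit, placed 3 SD over the median of all compounds, cut at about 26% in these data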
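Measured by: optical density (absorbance) at 615 nm; System: modified budding yeast, DeaD strain; Medium: restrictive CSMM-D dextrose medium; Timing: 4 h preincubation then 48 h treatment at 30 °C.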
Mdm2 ligase inh = inhibitors of human Mdm2 E3 ubiquitin ligase; Q00987; cell-based MDM2 ubiquitination luciferase reporter, 2 h; 0 = plate control, 100 = twice control, blank-subtracted; signal enhancement, % at 5 µM; 0.11% of 210,000 active; AID 1230;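 active = signal enhancement of 30% or more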;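 also: luminescence tracks abundance of the self-degrading MDM2-luciferase fusion protein; higher signal means inhibition of MDM2 E3 ligase activity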
Target sequence (Q00987 whole entry, looked up, the tested form may be a part): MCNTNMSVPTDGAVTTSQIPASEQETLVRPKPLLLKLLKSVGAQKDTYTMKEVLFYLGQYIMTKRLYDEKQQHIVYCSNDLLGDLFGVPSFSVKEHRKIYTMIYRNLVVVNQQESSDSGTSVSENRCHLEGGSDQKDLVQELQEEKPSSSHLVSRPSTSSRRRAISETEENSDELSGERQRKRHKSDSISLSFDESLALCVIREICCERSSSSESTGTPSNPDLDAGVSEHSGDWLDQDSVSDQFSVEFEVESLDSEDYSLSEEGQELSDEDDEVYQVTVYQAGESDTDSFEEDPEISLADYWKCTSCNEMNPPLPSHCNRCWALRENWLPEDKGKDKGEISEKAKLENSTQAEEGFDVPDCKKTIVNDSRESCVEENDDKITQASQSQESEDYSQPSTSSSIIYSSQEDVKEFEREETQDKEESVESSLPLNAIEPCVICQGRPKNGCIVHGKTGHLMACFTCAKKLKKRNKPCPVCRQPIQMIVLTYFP
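Assay system: mammalian cells stably expressing self-ubiquitinating, self-degrading MDM2 E3–luciferase fusion. Quantity: 2000 cells in each well. Medium: DMEM culture medium. Compound dosing: single-point 5 µM. Timing: cell settling 4 h, compound treatment 2 h, both 37 °C. Technique: luciferase luminescence. Read-out basis: percent signal gain over controls, blank-subtracted. Benchmarks: plate controls and plate blanks.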
Each line names hits and unclear results; the compound was inactive in the other large screens. Shown are actives, neighbours in structure and some others; about 4% of the full set was active somewhere.

Cc1ccc(CC2C(=O)N(c3nc(C)cc(C)n3)C(=O)C2C)cc1 (stereo not given)	none (no result: Insulin prom inh, BB579 growth dn, Measles CPE, Yeast life ext)
C[C@H]1O[C@@H](O[C@H]2[C@@H](O)C[C@H](O[C@H]3[C@@H](O)C[C@H](O[C@H]4CC[C@@]5(C)[C@H](CC[C@@H]6[C@@H]5C[C@@H](O)[C@]5(C)[C@@H](C7=CC(=O)OC7)CC[C@]65O)C4)O[C@@H]3C)O[C@@H]2C)C[C@H](O)[C@@H]1O	Insulin prom inh 100.0 (no result: Mdm2 ligase inh)
COc1ccc(C(=O)N2CCN(c3ccccn3)CC2)cc1	Measles CPE 45.5
CCC1CCCCN1C(=O)CSc1nnc(-c2ccc(Cl)cc2)o1 (stereo not given)	none (no result: Insulin prom inh)
CC(=O)c1c(C)[nH]c(C(=O)CN2C(=O)NC(CCc3ccccc3)C2=O)c1C (stereo not given)	none (no result: Insulin prom inh, BB579 growth dn, Measles CPE, RAM inhibit, Yeast life ext)
CC1=CC(=O)C(C(C)C)=C/C1=N/OS(=O)(=O)c1ccccc1	none (no result: Insulin prom inh, BB579 growth dn, Measles CPE, RAM inhibit, Yeast life ext)
Cc1cccc(C)c1NC(=O)NC1(C(=O)NCCCN2CCOCC2)CCCCC1	none (no result: Yeast life ext)
O=C(CNC(=O)c1cccc(F)c1)N/N=C/c1cc(Br)ccc1OCc1ccccc1	none
C=CCN(c1cccc(C(F)(F)F)c1)S(=O)(=O)c1cccc(C(=O)OCC(=O)NC(N)=O)c1	RAM inhibit 9.1
O=C(Nc1c(C(=O)O)[nH]c2ccc(F)cc12)c1cccc(C(F)(F)F)c1	none (no result: Insulin prom inh, BB579 growth dn, Measles CPE, RAM inhibit, Yeast life ext)
COc1ccccc1-c1cc(C(=O)N2CCCc3ccccc32)no1	none (no result: BB579 growth dn, Measles CPE, Yeast life ext)
COc1ccc(-c2noc(CSc3nnc(-c4ccncc4)n3-c3ccc(F)cc3)n2)cc1OC	Yeast life ext 148
C=CCN(c1cccc(C(F)(F)F)c1)S(=O)(=O)c1cccc(C(=O)OCC(=O)Nc2ccccc2)c1	RAM inhibit 9.0
N#Cc1nc(-c2ccc(OCc3ccccc3)cc2)oc1NCc1cccnc1	none
CCCCNC(=S)N/N=C1\C(=O)c2cccc3cccc1c23	RAM inhibit 9.1
N#Cc1c(-n2cccc2/C=N/O)sc2c1CCCC2	Insulin prom inh 71.4
Cc1ccc2c(c1)C1C=CCC1C(C(=O)O)N2 (stereo not given)	RAM inhibit 8.7
O=S1(=O)Nc2c(ccc3cccnc23)-c2ccccc21	BB579 growth dn 99.7 (no result: Insulin prom inh)
Cc1cccc2nc(-c3cccnc3)c(Nc3ccccc3)n12	none (no result: Insulin prom inh, BB579 growth dn, Measles CPE, Yeast life ext)
COC(=O)/C(=C\Nc1ccc(Cl)c2ccccc12)c1ncc(C(F)(F)F)cc1Cl	none
N/C(=N\OC(=O)CCCN1C(=O)c2ccccc2C1=O)c1ccc(Cl)cc1	Measles CPE 41
Cc1cc(C)c2c(N)c3cccc(C)c3nc2n1	none (no result: Insulin prom inh)
Cc1oc2c(cc(NS(=O)(=O)c3ccc4c5c(cccc35)C(=O)N4)c3ccccc32)c1C(=O)OC(C)C	RAM inhibit 9.2
O=C(NC(=S)N1CCOCC1)c1cc2ccccc2o1	none (no result: Insulin prom inh, BB579 growth dn, Measles CPE, Yeast life ext)
COc1ccc(C)cc1NC(=O)C(OC(=O)c1cc(C)oc1C)c1ccccc1 (stereo not given)	RAM inhibit 11.3 (no result: Insulin prom inh)
O=C1NC(c2ccccc2)=C(c2ccccc2)C1=O	Measles CPE 44.6
CC(NC(=O)Cn1ncc(Cl)c(Cl)c1=O)C12CC3CC(CC(C3)C1)C2 (stereo not given)	Mdm2 ligase inh 99
Cc1[nH]c2ccccc2c1N=Nc1ccccc1C(=O)O	RAM inhibit 9.8
FC(F)(F)c1cc(-c2cccs2)nc2nc(N3CCOCC3)sc12	none (no result: BB579 growth dn, Measles CPE, Yeast life ext)
Cc1cc(S(=O)(=O)N2CCC(NC(=O)C34CC5CC(CC(C5)C3)C4)CC2)ccc1-n1cnnn1	none
CCCOCC(O)CC(Cc1ccccc1)C(=O)NN (stereo not given)	none (no result: Insulin prom inh, BB579 growth dn, Measles CPE, RAM inhibit, Yeast life ext)
CCOc1c2ccc(C(=O)NCc3ccc(C)cc3)cc2nn1CC	none (no result: Insulin prom inh)
COc1cc(/C=N/n2c(C)nnc2C)cc(OC)c1OC	none
Cc1ccc(-c2cc3ccccc3nc2N2CCCC2)cc1	none
Cc1cc(C)cc(NC(=O)CSc2nc(N)c(NC(=O)c3cccs3)c(=O)[nH]2)c1	none (no result: Mdm2 ligase inh)
CCCCCCCNC(=O)C1CC(=O)N(C)C(=Nc2ccc(OC)cc2)S1 (stereo not given)	RAM inhibit 9.3
Cc1cc(=O)oc(C)c1C(=O)NCCCN1CCN(c2ccc(F)cc2)CC1	Measles CPE 42.6
Cc1ccc(/C=C(\C#N)C(=O)N2CCCC2)c(C)c1	none (no result: BB579 growth dn, Measles CPE, Yeast life ext)
COc1ccccc1-c1cc(C(F)(F)F)nc(S(=O)(=O)CCCC(=O)Nc2cccnc2Cl)n1	Insulin prom inh 73.3, Mdm2 ligase inh 43.0 (no result: BB579 growth dn, Measles CPE, Yeast life ext)
